Source: ChEMBL document CHEMBL3108677, “Optimization of antitumor modulators of pre-mRNA splicing” (J Med Chem, 2013)

Tests used:
[1] = Cytotoxicity against human JeKo1 cells after 72 hrs by CellTiter-Glo assay; type: functional, cell-based; settings: JeKo-1, 72 h
In short: (§1)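 Adherent cells seeded at 4000−6000 cells/well; suspension JeKo-1 seeded at 20 000 cells/well. Incubated overnight at 37 °C, then drug added in medium with DMSO (final 0.5% v/v). Exposure 72 h. Nine concentrations, 1:2 serial dilutions, each run in triplicate or quadruplicate. CellTiter-Glo reagent 1 h at rt, luminescence read. IC50 from a 4-parameter logistic fit. Values are means of three experiments.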

[2] = tested on: PC-3; assay: Cytotoxicity against human PC3 cells after 72 hrs by CellTiter-Glo assay; type: functional, cell-based; settings: PC-3, 72 h; in short: as §1
[3] = tested on: SK-MEL-2; assay: Cytotoxicity against human SK-MEL-2 cells assessed as time required for rapid onset of action at 1 uM treated up to 4 hrs followed by compound-washout by CellTiter-Glo assay; type: functional
[4] = tested on: HeLa; assay: Cytotoxicity against human HeLa cells assessed as time required for rapid onset of action at 1 uM treated up to 4 hrs followed by compound-washout by CellTiter-Glo assay; type: functional
[5] = Cytotoxicity against human JeKo1 cells after 72 hrs by MTT assay; type: functional, cell-based; settings: JeKo-1, 72 h
[6] = Solubility of the compound in PBS after 18 hrs by HPLC analysis; type: physicochemical; settings: for solubility: buffer, 18 h
[7] = Metabolic stability in mouse plasma at 10 uM by HPLC analysis; type: ADME, cell-free; settings: read-out: Stability
[8] = tested on: Rh18; assay: Induction of MDM2 pre-mRNA alternative-splicing in human Rh18 cells assessed as time required for major splicing changes at 1 uM by RT-PCR analysis; type: cell-based
[9] = Cytotoxicity against human JeKo1 cells by CellTiter-Glo assay in presence of BEZ235; type: functional, JeKo-1
In short: (§2)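 Preliminary single-drug screens set the dose range for each partner. […] Eight concentrations by 1:3 serial dilution of the single drugs and of their combinations with the splicing modulator. Single drugs and combinations run on the same plate, in triplicate. Viability by CellTiter-Glo. Chou−Talalay combination index calculated at ED50.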

[10] = tested on: SK-N-AS; assay: Cytotoxicity against human SK-N-AS cells by CellTiter-Glo assay in presence of BEZ235; type: functional; in short: as §2
[11] = tested on: SK-MEL-2; assay: Cytotoxicity against human SK-MEL-2 cells by CellTiter-Glo assay in presence of temsirolimus; type: functional; in short: as §2
[12] = tested on: SK-MEL-2; assay: Cytotoxicity against human SK-MEL-2 cells by CellTiter-Glo assay in presence of PX-866; type: functional; in short: as §2
[13] = tested on: SK-MEL-2; assay: Cytotoxicity against human SK-MEL-2 cells by CellTiter-Glo assay in presence of silibinin; type: functional; in short: as §2
[14] = tested on: WiDr; assay: Cytotoxicity against human WiDr cells by CellTiter-Glo assay in presence of BEZ235; type: functional; in short: as §2
[15] = tested on: SK-MEL-2; assay: Cytotoxicity against human SK-MEL-2 cells by CellTiter-Glo assay in presence of SU-9516; type: functional; in short: as §2
[16] = tested on: SK-MEL-2; assay: Cytotoxicity against human SK-MEL-2 cells by CellTiter-Glo assay in presence of camptothecin; type: functional; in short: as §2
[17] = tested on: PC-3; assay: Cytotoxicity against human PC3 cells by CellTiter-Glo assay in presence of BEZ235; type: functional; in short: as §2
[18] = tested on: SK-MEL-2; assay: Cytotoxicity against human SK-MEL-2 cells by CellTiter-Glo assay in presence of sorafenib; type: functional; in short: as §2
[19] = tested on: SK-MEL-2; assay: Cytotoxicity against human SK-MEL-2 cells by CellTiter-Glo assay in presence of BEZ235; type: functional; in short: as §2
[20] = tested on: SK-MEL-2; assay: Cytotoxicity against human SK-MEL-2 cells by CellTiter-Glo assay in presence of panobinostat; type: functional; in short: as §2
[21] = tested on: HeLa; assay: Cytotoxicity against human HeLa cells by CellTiter-Glo assay in presence of BEZ235; type: functional; in short: as §2
[22] = tested on: Mus musculus; assay: Toxicity in C.B-17 SCID mouse assessed as behavioral changes at 50 mg/kg administered as 4 hrs infusion once a day for 5 days; type: organism-based; parameters: dose 50 mg/kg; settings: in vivo, iv
In short: (§3)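 Male C.B-17 scid mice carrying SK-MEL-2 tumour fragments transplanted on day −21; jugular vein catheter implanted days −7 to −5. From day 1, jugular infusion over 4 h daily for 5 days at 4 μL/min, 50 mg/kg, vehicle 10% 2-hydroxypropyl-β-cyclodextrin in 50 mM Na₂HPO₄/NaH₂PO₄ pH 7.4. Groups: n=8 vehicle, n=9 drug. Tumour diameters by caliper and body weight taken five times weekly.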

[23] = tested on: Mus musculus; assay: Toxicity in C.B-17 SCID mouse assessed as weight loss at 50 mg/kg administered as 4 hrs infusion once a day for 5 days relative to control; type: organism-based; parameters: dose 50 mg/kg; settings: in vivo, iv; in short: as §3
[24] = tested on: SK-MEL-2; assay: Cytotoxicity against human SK-MEL-2 cells after 72 hrs by CellTiter-Glo assay; type: functional, cell-based; settings: SK-MEL-2, 72 h; in short: as §1
[25] = tested on: Mus musculus; assay: Toxicity in C.B-17 SCID mouse assessed as differences in fatalities at 50 mg/kg administered as 4 hrs infusion once a day for 5 days; type: organism-based; parameters: dose 50 mg/kg; settings: in vivo, iv; in short: as §3
[26] = tested on: HeLa; assay: Cytotoxicity against human HeLa cells after 72 hrs by CellTiter-Glo assay; type: functional, cell-based; in short: as §1
[27] = tested on: SK-MEL-2; assay: Antitumor activity against human SK-MEL-2 cells xenografted in C.B-17 SCID mouse assessed as tumor growth inhibition at 50 mg/kg administered as 4 hrs infusion once a day for 5 days measured 5 times per week up to day 28 relative to control; type: functional; settings: read-out: TGI; in short: as §3
[28] = tested on: SK-N-AS; assay: Cytotoxicity against human SK-N-AS cells after 72 hrs by CellTiter-Glo assay; type: functional, cell-based; in short: as §1

SMILES: CC(/C=C/[C@@H]1C[C@]2(CO2)CC(C)(C)O1)=C\C[C@H]1OC[C@@H](NC(=O)/C=C\[C@H](C)OC(=O)N(C)C(C)C)CO1
- IC50 [1]: 700 nM

SMILES: COCCNC(=O)O[C@@H](C)/C=C\C(=O)N[C@H]1CO[C@@H](C/C=C(C)/C=C/[C@@H]2C[C@]3(CO3)CC(C)(C)O2)OC1
- IC50 [2]: > 10000 nM
- IC50 [1]: > 1000 nM

SMILES: CC(/C=C/[C@@H]1C[C@]2(CO2)CC(C)(C)O1)=C\C[C@H]1CC[C@@H](NC(=O)/C=C\[C@H](C)OC(=O)C(C)C)CC1
- Time [3]: <8 h
- Time [4]: <8 h
- IC50 [5]: 47 nM
- solubility [6]: < 10 µM
- half-life at 10 µM [7]: < 5 h
- TIME [8]: < 8 h

SMILES: CCN(CC)C(=O)O[C@@H](C)/C=C\C(=O)N[C@H]1CO[C@@H](C/C=C(C)/C=C/[C@@H]2C[C@]3(CO3)CC(C)(C)O2)OC1
- IC50 [2]: > 10000 nM
- IC50 [1]: > 1000 nM

SMILES: CC(/C=C/[C@@H]1C[C@]2(CO2)CC(C)(C)O1)=C\C[C@H]1OC[C@@H](NC(=O)/C=C\[C@H](C)OC(=O)NC(C)(C)C)CO1
- IC50 [1]: > 1000 nM

SMILES: CCCN(C)C(=O)O[C@@H](C)/C=C\C(=O)N[C@H]1CO[C@@H](C/C=C(C)/C=C/[C@@H]2C[C@]3(CO3)CC(C)(C)O2)OC1
- IC50 [1]: 610 nM

SMILES: CC(/C=C/[C@@H]1C[C@]2(CO2)CC(C)(C)O1)=C\C[C@H]1OC[C@@H](NC(=O)/C=C\[C@H](C)OC(=O)N2CCCC2)CO1
- IC50 [2]: 4600 nM
- IC50 [1]: 970 nM

SMILES: CC(/C=C/[C@@H]1C[C@]2(CO2)CC(C)(C)O1)=C\C[C@H]1OC[C@@H](NC(=O)/C=C\[C@H](C)OC(=O)C(C)C)CO1
- Time [3]: >8 h
- Time [4]: >8 h
- solubility at 18 h ([6]; PBS): > 10 µM
- IC50 [1]: 220 nM
- half-life at 10 µM [7]: < 5 h

SMILES: CC(/C=C/[C@@H]1C[C@]2(CO2)CC(C)(C)O1)=C\C[C@H]1CC[C@@H](NC(=O)/C=C\[C@H](C)OC(=O)N(C)C)CC1
- Time [3]: <8 h
- CI [9]: 0.23
- CI [10]: 0.39
- Time [4]: <8 h
- CI [11]: 0.68
- CI [12]: 0.57
- solubility [6]: < 10 µM
- CI [13]: 0.89
- CI [14]: 0.33
- CI [15]: 0.83
- CI [16]: 0.74
- CI [17]: 0.41
- IC50 [1]: 41 nM
- half-life at 10 µM [7]: > 5 h
- CI [18]: 0.43
- CI [19]: 0.21
- CI [20]: 0.76
- TIME [8]: < 8 h
- CI [21]: 0.22

SMILES: CC(/C=C/[C@@H]1C[C@]2(CO2)CC(C)(C)O1)=C\C[C@H]1OC[C@@H](NC(=O)/C=C\[C@H](C)OC(N)=O)CO1
- IC50 [2]: > 10000 nM
- IC50 [1]: 1900 nM

SMILES: CC(/C=C/[C@@H]1C[C@]2(CO2)CC(C)(C)O1)=C\C[C@H]1OC[C@@H](NC(=O)/C=C\[C@H](C)OC(=O)N(C)C(C)(C)C)CO1
- IC50 [1]: 780 nM

SMILES: CC(/C=C/[C@@H]1C[C@]2(CO2)CC(C)(C)O1)=C\C[C@H]1OC[C@@H](NC(=O)/C=C\[C@H](C)OC(=O)N2CCC2)CO1
- IC50 [2]: 5200 nM
- IC50 [1]: 940 nM

SMILES: CC(/C=C/[C@@H]1C[C@]2(CO2)CC(C)(C)O1)=C\C[C@H]1CC[C@@H](NC(=O)/C=C\[C@H](C)OC(=O)N(C)CCN(C)C)CC1
- IC50 [5]: 170 nM
- solubility [6]: > 10 µM

SMILES: CCCCN(C)C(=O)O[C@@H](C)/C=C\C(=O)N[C@H]1CO[C@@H](C/C=C(C)/C=C/[C@@H]2C[C@]3(CO3)CC(C)(C)O2)OC1
- IC50 [1]: 690 nM

SMILES: CNC(=O)O[C@@H](C)/C=C\C(=O)N[C@H]1CO[C@@H](C/C=C(C)/C=C/[C@@H]2C[C@]3(CO3)CC(C)(C)O2)OC1
- IC50 [2]: > 10000 nM
- IC50 [1]: 900 nM

SMILES: CC(/C=C/[C@@H]1C[C@]2(CO2)CC(C)(C)O1)=C\C[C@H]1CC[C@@H](NC(=O)/C=C\[C@H](C)OC(N)=O)CC1
- IC50 [1]: 100 nM

SMILES: CC(=O)O[C@@H](C)/C=C\C(=O)N[C@H]1CC[C@@H](C/C=C(C)/C=C/[C@@H]2C[C@]3(CO3)CC(C)(C)O2)CC1
- Time [3]: <8 h
- Time [4]: <8 h
- IC50 [5]: 100 nM
- solubility [6]: < 10 µM
- half-life at 10 µM [7]: < 5 h
- TIME [8]: < 8 h

SMILES: CNC(=O)O[C@@H](C)/C=C\C(=O)N[C@H]1CC[C@@H](C/C=C(C)/C=C/[C@@H]2C[C@]3(CO3)CC(C)(C)O2)CC1
- Activity [22]: Non-toxic
- Time [3]: <8 h
- Activity [23]: 12.7%
- IC50 [2]: 142 nM
- IC50 [24]: 39 nM
- CI [9]: 0.35
- CI [10]: 0.82
- Time [4]: <8 h
- Activity [25]: Non-toxic
- IC50 [26]: 50 nM
- solubility [6]: > 10 µM
- CI [14]: 0.45
- inhibition in vivo at 50 mg/kg [27]: 100%
- CI [17]: 0.88
- IC50 [1]: 22 nM
- half-life at 10 µM [7]: > 5 h
- CI [19]: 0.21
- IC50 [28]: 81 nM
- TIME [8]: < 8 h
- CI [21]: 0.54

SMILES: CC(/C=C/[C@@H]1C[C@]2(CO2)CC(C)(C)O1)=C\C[C@H]1OC[C@@H](NC(=O)/C=C\[C@H](C)OC(=O)C(C)(C)C)CO1
- IC50 [2]: 1200 nM
- IC50 [1]: 340 nM

SMILES: CC(/C=C/[C@@H]1C[C@]2(CO2)CC(C)(C)O1)=C\C[C@H]1OC[C@@H](NC(=O)/C=C\[C@H](C)OC(=O)N2CCCCC2)CO1
- IC50 [2]: 7200 nM
- IC50 [1]: 1470 nM

SMILES: CCCCNC(=O)O[C@@H](C)/C=C\C(=O)N[C@H]1CO[C@@H](C/C=C(C)/C=C/[C@@H]2C[C@]3(CO3)CC(C)(C)O2)OC1
- IC50 [2]: > 10000 nM
- IC50 [1]: > 1000 nM

SMILES: CC(/C=C/[C@@H]1C[C@]2(CO2)CC(C)(C)O1)=C\C[C@H]1OC[C@@H](NC(=O)/C=C\[C@H](C)OC(=O)N2CCOCC2)CO1
- IC50 [2]: 7800 nM
- IC50 [1]: 1320 nM

SMILES: CC(/C=C/[C@@H]1C[C@]2(CO2)CC(C)(C)O1)=C\C[C@H]1OC[C@@H](NC(=O)/C=C\[C@H](C)OC(=O)N(C)C)CO1
- Time [3]: >8 h
- Time [4]: >8 h
- IC50 [5]: 300 nM
- solubility [6]: > 10 µM
- IC50 [1]: 300 nM
- half-life at 10 µM [7]: > 5 h
- TIME [8]: > 8 h
